Broadly, the IC50 is the concentration that inhibits the measured activity by half. Higher therefore signals weaker potency in that assay. What is called GI50 is the concentration that inhibits growth by half. A lower GI50 goes with more potent growth inhibition.

The results in this text go back to ChEMBL document CHEMBL1833901, “MDM2-p53 protein-protein interaction inhibitors: a-ring substituted isoindolinones” (Bioorg Med Chem Lett, 2011).

The structures appear in SMILES notation. Calls of active or inactive are those of the source. The calls are words filed in the database; no cut-off is given here.

Test [1] has as its target Tumour suppressor p53/oncoprotein Mdm2 (Homo sapiens, UniProt Q00987). Description: Inhibition of human MDM2-p53 interaction after 20 mins by […] method. It is filed as protein assay.
For test [2], the system named is A2780. Description: Growth inhibition of human A2780 cells expressing MDM2 by SRB assay. It is filed as functional. In general terms: The SRB assay estimates cell density from bound dye.
For test [3], the system named is HCT-116. Nature of the test: Growth inhibition of p53 deficient human HCT116 cells expressing MDM2 by SRB assay. It is filed as functional.
Test [4] relates to HCT-116. Nature of the test: Growth inhibition of human HCT116 cells expressing MDM2 by SRB assay. In kind it is functional.
For test [5], the system named is SJSA-1. Nature of the test: Growth inhibition of human SJSA1 cells expressing MDM2 by SRB assay. In kind it is functional. The procedure, abridged: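 Growth inhibition assayed in the MDM2-amplified cell line SJSA-1. Values are the mean of at least three determinations ± SE.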
Test [6] is described as follows: Growth inhibition of human A2780/CP70 cells expressing isogenically paired p53 mutant by SRB assay. In kind it is functional.
For test [7], the system named is SJSA-1. Nature of the test: Increase of P21 protein level in human SJSA1 cells at 5 to 10 uM after 6 hrs by Western blotting. In kind it is functional, cell-based.
Test [8] deals with SJSA-1. Nature of the test: Increase of P53 expression in human SJSA1 cells at 5 to 10 uM after 6 hrs by Western blotting. It is filed as functional, cell-based. A general note: A western blot detects proteins with antibodies after separation by electrophoresis.
Test [9] has as its system SJSA-1. Description: Increase of MDM2 expression in human SJSA1 cells at 5 to 10 uM after 6 hrs by Western blotting. In kind it is functional, cell-based.
Test [10] deals with SJSA-1. Nature of the test: Increase of MDM2 expression in human SJSA1 cells after 6 hrs by Western blotting. In kind it is functional, cell-based.
Test [11] has as its system SJSA-1. Nature of the test: Increase of P53 expression in human SJSA1 cells after 6 hrs by Western blotting. It is filed as functional, cell-based.
Test [12] relates to SJSA-1. Nature of the test: Increase of P21 protein level in human SJSA1 cells after 6 hrs by Western blotting. It is filed as functional, cell-based.

Sequence of Tumour suppressor p53/oncoprotein Mdm2 (P04637 whole entry): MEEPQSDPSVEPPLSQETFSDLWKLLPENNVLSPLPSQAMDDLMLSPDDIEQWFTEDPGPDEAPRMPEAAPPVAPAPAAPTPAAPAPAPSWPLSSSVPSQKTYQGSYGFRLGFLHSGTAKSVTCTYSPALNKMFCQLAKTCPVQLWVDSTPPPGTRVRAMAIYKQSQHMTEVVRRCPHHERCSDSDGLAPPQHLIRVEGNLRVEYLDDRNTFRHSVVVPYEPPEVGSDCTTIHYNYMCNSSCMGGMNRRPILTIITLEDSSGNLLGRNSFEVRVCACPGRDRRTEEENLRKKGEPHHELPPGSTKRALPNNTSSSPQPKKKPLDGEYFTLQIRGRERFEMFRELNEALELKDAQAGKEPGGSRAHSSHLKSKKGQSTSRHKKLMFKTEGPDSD
Sequence of Tumour suppressor p53/oncoprotein Mdm2 (Q00987 whole entry): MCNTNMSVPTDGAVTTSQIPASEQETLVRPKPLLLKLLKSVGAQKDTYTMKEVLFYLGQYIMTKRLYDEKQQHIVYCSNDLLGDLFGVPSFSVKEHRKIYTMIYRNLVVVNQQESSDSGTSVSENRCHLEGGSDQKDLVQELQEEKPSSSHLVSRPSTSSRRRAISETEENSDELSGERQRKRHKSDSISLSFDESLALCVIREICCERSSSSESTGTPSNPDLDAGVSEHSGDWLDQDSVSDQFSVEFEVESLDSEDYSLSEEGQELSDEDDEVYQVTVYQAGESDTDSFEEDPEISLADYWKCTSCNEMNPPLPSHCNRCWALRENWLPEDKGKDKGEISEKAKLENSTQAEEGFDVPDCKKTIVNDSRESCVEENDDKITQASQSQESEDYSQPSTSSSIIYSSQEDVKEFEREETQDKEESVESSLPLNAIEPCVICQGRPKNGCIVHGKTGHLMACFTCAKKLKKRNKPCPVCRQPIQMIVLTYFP

With `CCCN1C(=O)C(C)=C(C)C1(OCC1(CO)CC1)c1ccc(Cl)cc1` (stereo not drawn), in test [1], half-maximal inhibition (IC50) was put at 8.9 µM.
`O=C1c2cccc(Cl)c2C(OCC2(CO)CC2)(c2ccc(Cl)cc2)N1Cc1ccc([N+](=O)[O-])cc1` (single isomer, unassigned; (-)) [listing 1 of 2 here]: the GI50 stood at 3.3 µM in test [2]; 12.5 µM in [3] (Homo sapiens, HCT-116); 3.7 µM in test [4]; 3.7 µM in [5]; 13.6 µM in test [6] (Homo sapiens, A2780/CP70).
For `CC(C)(C)C[C@H]1N[C@@H](C(=O)NCCN2CCOCC2)[C@H](c2cccc(Cl)c2F)[C@@]12C(=O)Nc1cc(Cl)ccc12`, the GI50 in [2] (Homo sapiens, A2780) was 1.19 µM; in test [3] (Homo sapiens, HCT-116), 11.8 µM; in [4] (Homo sapiens, HCT-116) it was 1.3 µM; in test [5] (Homo sapiens, SJSA-1) it was 0.55 µM; in test [6] (Homo sapiens, A2780/CP70), 15.1 µM.
Compound `O=C1C2=C(CCCC2)C(OCC2(CO)CC2)(c2ccc(Cl)cc2)N1Cc1ccc([N+](=O)[O-])cc1` (stereo not drawn) gave an IC50 in [1] of 3.47 µM.
Regarding `O=C1c2cccc(Cl)c2C(OCC2(CO)CC2)(c2ccc(Cl)cc2)N1Cc1ccc([N+](=O)[O-])cc1` (single isomer, unassigned; (+)) [listing 1 of 2 here], the outcome in test [7], in test [8] and in test [9] was inactive.
In test [1], `O=C1c2cccc(Cl)c2C(OCC2(CO)CC2)(c2ccc(Cl)cc2)N1Cc1ccc(S(=O)(=O)C(F)(F)F)cc1` (stereo not drawn) returned an IC50 of 9 µM.
Take `COc1ccc(C2=N[C@@H](c3ccc(Cl)cc3)[C@@H](c3ccc(Cl)cc3)N2C(=O)N2CCNC(=O)C2)c(OC(C)C)c1` [NUTLIN-3]: the GI50 in [2] (Homo sapiens, A2780) was 1.6 µM; in [3] (Homo sapiens, HCT-116), 25.6 µM; in test [4] (Homo sapiens, HCT-116), 2.1 µM; in [5] (Homo sapiens, SJSA-1) it was 1.3 µM; in test [6] (Homo sapiens, A2780/CP70), 20.4 µM.
Consider `O=C1c2cccc(Cl)c2C(OCC2(CO)CC2)(c2ccc(Cl)cc2)N1Cc1ccc([N+](=O)[O-])cc1` (racemic) [listing 1 of 2 here], for which the Activity result in test [10], in test [11] and in [12] was “Dose-dependent effect” throughout.
Compound `CC1=C(C)C(OCC2(CO)CC2)(c2ccc(Cl)cc2)N(Cc2ccccc2)C1=O` (stereo not drawn) registered an IC50 in test [1] of 3.45 µM.
As for `O=C1c2cccc(Cl)c2C(OCC2(CO)CC2)(c2ccc(Cl)cc2)N1Cc1ccc([N+](=O)[O-])cc1` (single isomer, unassigned; (+)) [listing 2 of 2 here], the GI50 in [2] was 7.7 µM; in test [3], 14.4 µM; in [4] it was 12.3 µM; in test [5], 12.2 µM; in test [6], 14.5 µM.
For the compound `O=C1c2cccc(Cl)c2C(OCC2(CO)CC2)(c2ccc(Cl)cc2)N1Cc1ccc([N+](=O)[O-])cc1` (single isomer, unassigned; (-)) [listing 2 of 2 here], the Activity entry in test [10], in test [11] and in test [12] was “Dose-dependent effect” each time.
Consider `O=C1c2cccc(Cl)c2C(OCC2(CO)CC2)(c2ccc(Cl)cc2)N1Cc1ccc([N+](=O)[O-])cc1` (racemic) [listing 2 of 2 here], for which the GI50 is 4.2 µM in test [2]; 14.9 µM in test [3]; 6 µM in test [4]; 6 µM in test [5]; 15.9 µM in test [6].
